pIC50: −log10 of the molar value.
What was measured:
Cavia porcellus = species on record: Cavia porcellus; assay: In vitro molar concentration required to block [Ca2+] -induced contraction of K+-depolarized taenia cecum of guinea pigs; assay type: functional; conditions: Caecum
How it was run: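 Guinea pig taenia cecum washed with Ca2+-free high-K+ Krebs solution after equilibration. Compound applied 5 min before CaCl2 (3 × 10^-4 M). Contraction recorded isotonically.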

Mus musculus = species on record: Mus musculus; assay: Effect on acute thrombic death induced by collagen in mice; assay type: functional; conditions: read-out: ID50 (the source's name)
How it was run: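 Male ddY mice (20-30 g) given compound orally as 0.5% tragacanth suspension 3 h before rapid tail-vein injection (2 s) of collagen (type III, 3 mg/mL in acetic acid/Tris pH 7.4), about 30 mg/kg, set so […] within 3 min. Survival scored; % inhibition = (St - Sc)/(100 - Sc); ID50 in mg/kg po; n=8 treated, 12 control.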

Oryctolagus cuniculus [1] = species on record: Oryctolagus cuniculus; assay: Electrophysiological effect in isolated rabbit hearts as molar concentration that prolongs the His bundle ventricular (H-V) conduction time by 10%; assay type: functional, Cardiac ventricle
Rattus norvegicus [2] = assay: Hypotensive effect in Spontaneously hypertensive rats as maximum decrease in systolic blood pressure at 100 mg/kg, po dose; assay type: functional, Artery
How it was run: (§1)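 Male SHR, 300-400 g, conscious, 6-13 animals. Oral dosing as a 0.5% methylcellulose suspension. Systolic pressure by tail-cuff plethysmography at 0, 1, 3, 6, 9 and 24 h after dosing; heart rate from pulse over 4 s. Value is maximum SBP fall, mean ± SEM of six animals; Dunnett's test.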

Rattus norvegicus [3] = assay: Hypotensive effect in Spontaneously hypertensive rats as maximum decrease in systolic blood pressure at 30 mg/kg, po dose; assay type: functional, Artery; how it was run: as §1
Rattus norvegicus [4] = assay: Hypotensive effect in Spontaneously hypertensive rats as maximum decrease in systolic blood pressure at 10 mg/kg, po dose; assay type: functional, Artery; how it was run: as §1
Oryctolagus cuniculus [5] = species on record: Oryctolagus cuniculus; assay: Electrophysiological effect in isolated rabbit hearts as molar concentration that prolongs the atrio-His bundle (A-H) conduction time by 30%; assay type: functional
[6] = Ratio between EC10 and EC30 in isolated rabbit hearts in His bundle ventricular intervals; assay type: functional

pIC50 (Cavia porcellus)	SMILES	also measured
5.06	COc1ccc(OCCCCN2CCC(C(=O)c3ccc(Cl)cc3)CC2)c(C2Sc3ccccc3N2C(C)=O)c1 (configuration not stated)	
5.64	COc1cc(CCN2CCN(CCCCOc3ccc(Cl)cc3C3Sc4ccccc4N3C(C)=O)CC2)cc(OC)c1OC (configuration not stated)	
6.47	COc1ccc(OCCCCN(C)CCc2ccc(OC)c(OC)c2OC)c(C2Sc3ccccc3N2C(C)=O)c1 (configuration not stated)	
6.00	CCN(CCCCOc1ccc(OC)cc1C1Sc2ccccc2N1C(C)=O)CCc1cc(OC)c(OC)c(OC)c1 (configuration not stated)	
6.89	COc1ccc(OCCCCN(CCc2cc(OC)c(OC)c(OC)c2)C(C)C)c(C2Sc3ccccc3N2C(C)=O)c1 (configuration not stated)	
6.19	COc1ccc(OCCCCN2CCN(CCc3ccc(OC)c(OC)c3)CC2)c(C2Sc3ccccc3N2C(C)=O)c1 (configuration not stated)	
5.89	COc1ccc(OCCCCCN(C)CCc2cc(OC)c(OC)c(OC)c2)c(C2Sc3ccccc3N2C(C)=O)c1 (configuration not stated)	
5.80	COc1ccc(OCCCN(C)C)c(C2Sc3ccccc3N2C(C)=O)c1 (configuration not stated)	
4.96	COc1ccc(OCCCCCCN2CCN(CCc3ccc(OC)c(OC)c3)CC2)c(C2Sc3ccccc3N2C(C)=O)c1 (configuration not stated)	
5.36	CC(=O)N1c2ccccc2SC1c1ccc(OCCCN(C)C2CCCCC2)cc1 (configuration not stated)	
5.32	COc1ccc(OCCCCN2CCC(C(=O)c3ccc(F)cc3)CC2)c(C2Sc3ccccc3N2C=O)c1 (configuration not stated)	
4.77	COc1ccc(OCCCCCN2CCC(C(=O)c3ccccc3)CC2)c(C2Sc3ccccc3N2C(C)=O)c1 (configuration not stated)	
5.39	CC(=O)N1CCSC1c1cc([N+](=O)[O-])ccc1OCCCN(C)C (configuration not stated)	
5.80	COc1ccc(OCCCCN2CCC(C(=O)c3ccc(F)cc3)CC2)c(C2Sc3ccccc3N2C(C)=O)c1 (configuration not stated)	
5.85	COc1ccc(OCCCCN2CCC(C(=O)c3ccccc3)CC2)c(C2Sc3ccccc3N2C(C)=O)c1 (configuration not stated)	
5.49	CCC(=O)N1c2ccccc2SC1c1ccccc1OCCCN(C)C1CCCCC1 (configuration not stated)	
6.11	COc1ccc(OCCCN(C)CCc2cc(OC)c(OC)c(OC)c2)c(C2Sc3ccccc3N2C(C)=O)c1 (configuration not stated)	
5.89	COc1ccc(OCCCCCN(C)CCc2ccc(OC)c(OC)c2)c(C2Sc3ccccc3N2C(C)=O)c1 (configuration not stated)	
5.52	COc1ccc(OCCCN2CCN(CCc3ccc(OC)c(OC)c3)CC2)c(C2Sc3ccccc3N2C(C)=O)c1 (configuration not stated)	
5.19	COc1ccc(OCCCCNCCc2cc(OC)c(OC)c(OC)c2)c(C2Sc3ccccc3N2C(C)=O)c1 (configuration not stated)	
5.92	COc1ccc(OCCCCN(C)CCCc2ccc(OC)c(OC)c2OC)c(C2Sc3ccccc3N2C(C)=O)c1 (configuration not stated)	
5.26	CC(=O)N1c2ccccc2SC1c1ccc(OCCCN(C)C)cc1 (configuration not stated)	
4.89	COc1cccc(C2Sc3ccccc3N2C(C)=O)c1OCCCN(C)C (configuration not stated)	
5.92	COc1ccc(OCCCCCN(C)C2CCCCC2)c(C2Sc3ccccc3N2C(C)=O)c1 (configuration not stated)	
5.70	COc1ccc(OCCCN(C)CCc2ccc(OC)c(OC)c2OC)c(C2Sc3ccccc3N2C(C)=O)c1 (configuration not stated)	
5.00	CCC(=O)N1c2ccccc2SC1c1cc(OC)ccc1OCCCCN1CCC(C(=O)c2ccccc2)CC1 (configuration not stated)	
5.80	COc1ccc(OCCCCN(C)CC(C)c2ccc(OC)c(OC)c2)c(C2Sc3ccccc3N2C(C)=O)c1 (configuration not stated)	

The next lines start with the compound.

SMILES	pIC50 (Cavia porcellus)	also measured
COc1ccc(OCCCCN2CCN(CCc3cc(OC)c(OC)c(OC)c3)CC2)c(C2Sc3ccccc3N2C=O)c1 (configuration not stated)	5.59	
COC(=O)C1=C(C)NC(C)=C(C(=O)OC)C1c1ccccc1[N+](=O)[O-] [NIFEDIPINE]		ED50 (Mus musculus): > 30 mg/kg
CNCCCCOc1ccc(OC)cc1C1Sc2ccccc2N1C(C)=O (configuration not stated)	5.70	
COc1ccc(OCCCCN(C)CCc2cc(OC)c(OC)c(OC)c2)c(C2Sc3ccccc3N2C(C)=O)c1 (configuration not stated)	6.89	ED50 (Mus musculus): 12 mg/kg; EC10 (Oryctolagus cuniculus [1]): 0.2 µM; Decrease of SBP (Rattus norvegicus [2]): 87.5 mmHg; Decrease of SBP (Rattus norvegicus [3]): 48.3 mmHg
COc1ccc(OCCCCCN(C)C2CCCCC2)c(C2Sc3ccccc3N2C=O)c1 (configuration not stated)	5.57	
COc1ccc(OCCCCCN2CCN(CCc3ccc(OC)c(OC)c3)CC2)c(C2Sc3ccccc3N2C(C)=O)c1 (configuration not stated)	6.09	
COc1ccc(OCCCN2CCC(C(=O)c3ccccc3)CC2)c(C2Sc3ccccc3N2C(C)=O)c1 (configuration not stated)	4.96	
COc1ccc(OCCCCN2CCC(C(=O)c3ccccc3)CC2)c(C2SCCN2C(C)=O)c1 (configuration not stated)	3.39	
CN(CCCOc1ccccc1C1Sc2ccccc2N1C=O)C1CCCCC1 (configuration not stated)	5.40	
CC(=O)N1c2ccccc2SC1c1ccc(OCCN(C)C)cc1 (configuration not stated)	4.44	
CC(=O)N1c2ccccc2SC1c1cc(Cl)ccc1OCCCCN1CCC(C(=O)c2ccccc2)CC1 (configuration not stated)	4.89	
CC(=O)N1c2ccccc2SC1c1cc([N+](=O)[O-])ccc1OCCCN(C)C (configuration not stated)	5.21	
COC(=O)C1=C(C)NC(C)=C(C(=O)OCCN(C)Cc2ccccc2)C1c1cccc([N+](=O)[O-])c1 (configuration not stated) [NICARDIPINE]		ED50 (Mus musculus): > 30 mg/kg
COc1ccc(OCCCN(C)CCc2ccc(OC)c(OC)c2)c(C2Sc3ccccc3N2C(C)=O)c1 (configuration not stated)	6.11	
CC(=O)N1c2ccccc2SC1c1cccc(OCCCN(C)C)c1 (configuration not stated)	4.96	
Clc1ccccc1CN1CCc2sccc2C1 [TICLOPIDINE]		ED50 (Mus musculus): 260 mg/kg
CC(=O)N1c2ccccc2SC1c1cc([N+](=O)[O-])ccc1OCCCCN1CCC(C(=O)c2ccccc2)CC1 (configuration not stated)	5.32	
COc1ccc(CCN(C)CCCC(C#N)(c2ccc(OC)c(OC)c2)C(C)C)cc1OC (configuration not stated) [VERAPAMIL]	7.00	ED50 (Mus musculus): > 30 mg/kg; Decrease of SBP (Rattus norvegicus [4]): 24.2 mmHg; Decrease of SBP (Rattus norvegicus [3]): 83.3 mmHg
CC(=O)N1c2ccccc2SC1c1ccccc1OCCCN(C)C (configuration not stated)	5.00	

SMILES	pIC50 (Cavia porcellus)	also measured
COc1cccc(C2Sc3ccccc3N2C(C)=O)c1OCCCCN(C)C1CCCCC1 (configuration not stated)	5.06	
COc1ccc(OCCCCN(C)C2CCCCC2)c(C2Sc3ccccc3N2C(C)=O)c1 (configuration not stated)	5.40	
COc1ccc(OCCCCCN(C)CCc2ccc(OC)c(OC)c2OC)c(C2Sc3ccccc3N2C(C)=O)c1 (configuration not stated)	5.10	
COc1ccc(OCCCCN(CCc2cc(OC)c(OC)c(OC)c2)C2CC2)c(C2Sc3ccccc3N2C(C)=O)c1 (configuration not stated)	5.92	
CCC(=O)N1c2ccccc2SC1c1cc(OC)ccc1OCCCCCN(C)C1CCCCC1 (configuration not stated)	5.15	
COc1ccc([C@@H]2Sc3ccccc3N(CCN(C)C)C(=O)[C@@H]2OC(C)=O)cc1 [DILTIAZEM]	6.77	ED50 (Mus musculus): > 30 mg/kg; EC30 (Oryctolagus cuniculus [5]): 0.44 µM; EC10 (Oryctolagus cuniculus [1]): 2.6 µM; Ratio [6]: 6.5; Decrease of SBP (Rattus norvegicus [2]): 44.2 mmHg; Decrease of SBP (Rattus norvegicus [3]): 22.5 mmHg
COc1ccc(OCCCCN(C)CCc2ccc(OC)c(OC)c2)c(C2Sc3ccccc3N2C(C)=O)c1 (configuration not stated)	6.18	
COc1ccc(OCCCCN)c(C2Sc3ccccc3N2C(C)=O)c1 (configuration not stated)	< 4.00	
CC(=O)N1CCSC1c1ccc(OCCN(C)C)cc1 (configuration not stated)	< 4.00	
CC(=O)N1c2ccccc2SC1c1cc([N+](=O)[O-])ccc1OCCCCN(C)C1CCCCC1 (configuration not stated)	5.27	
COc1ccc(OCCCCN2CCN(CCc3cc(OC)c(OC)c(OC)c3)CC2)c(C2Sc3ccccc3N2C(C)=O)c1 (configuration not stated)	6.33	
CC(=O)N1CCSC1c1ccccc1OCCN(C)C (configuration not stated)	< 4.00	
CCC(=O)N1c2ccccc2SC1c1cc(OC)ccc1OCCCCN1CCN(CCc2cc(OC)c(OC)c(OC)c2)CC1 (configuration not stated)	5.92	
COc1ccc(OCCCN(C)C2CCCCC2)c(C2Sc3ccccc3N2C(C)=O)c1 (configuration not stated)	5.38	
COc1ccc(OCCCCCCN(C)C2CCCCC2)c(C2Sc3ccccc3N2C(C)=O)c1 (configuration not stated)	5.38	
CC(=O)N1c2ccccc2SC1c1ccccc1OCCN(C)C (configuration not stated)	4.77	
CC(=O)N1c2ccccc2SC1c1cc(Cl)ccc1OCCCN(C)C (configuration not stated)	5.42	
CC(=O)N1c2ccccc2SC1c1ccccc1OCCCN(C)C1CCCCC1 (configuration not stated)	5.77	

— ChEMBL document CHEMBL1124109, “Novel calcium antagonists. Synthesis and structure-activity relationship studies of benzothiazoline derivatives” (J Med Chem, 1988)
